Calls of active or inactive are those of the source. No cut-off for these calls is given here.
target: T1, Retinoid X receptor (Homo sapiens) (UniProt P28702+P48443+P19793); assay: Agonist activity at human RXR binding domain and activation domain expressed in human HCT116 cells assessed as rexinoid activity at 25 nM incubated for 24 hrs by luciferase reporter gene based mammalian two-hybrid assay relative to bexarotene; format: cell-based; conditions: not given
In short: (§1)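 HCT-116 cells plated overnight (80,000/well, DMEM with 10% FBS), co-transfected for 24 h with human RXR binding-domain (bait) and activation-domain (prey) vectors, pFR-Luc Gal4 reporter and renilla control. Treated 24 h at 25, 100 or 1000 nM final; vehicle ethanol or DMSO 0.1%. Dual-luciferase read-out. Three independent assays in triplicate; bexarotene set to 100%.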

T1 sequence (P28702 whole entry, looked up, one chain of several, the tested form may be a part): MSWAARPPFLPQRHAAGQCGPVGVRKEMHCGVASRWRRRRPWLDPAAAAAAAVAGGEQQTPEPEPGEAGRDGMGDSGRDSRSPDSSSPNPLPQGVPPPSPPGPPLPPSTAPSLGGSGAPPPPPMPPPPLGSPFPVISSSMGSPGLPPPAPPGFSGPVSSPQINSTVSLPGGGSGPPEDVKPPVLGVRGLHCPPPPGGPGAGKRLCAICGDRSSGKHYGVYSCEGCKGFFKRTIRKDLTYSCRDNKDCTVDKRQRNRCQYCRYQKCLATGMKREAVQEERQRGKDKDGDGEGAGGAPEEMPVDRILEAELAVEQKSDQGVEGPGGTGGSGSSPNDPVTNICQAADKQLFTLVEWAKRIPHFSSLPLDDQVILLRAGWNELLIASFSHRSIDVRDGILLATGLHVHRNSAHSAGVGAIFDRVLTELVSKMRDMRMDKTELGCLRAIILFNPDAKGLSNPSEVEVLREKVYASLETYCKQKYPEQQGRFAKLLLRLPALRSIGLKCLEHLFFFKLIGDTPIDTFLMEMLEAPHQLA
T1 sequence (P48443 whole entry, looked up, one chain of several, the tested form may be a part): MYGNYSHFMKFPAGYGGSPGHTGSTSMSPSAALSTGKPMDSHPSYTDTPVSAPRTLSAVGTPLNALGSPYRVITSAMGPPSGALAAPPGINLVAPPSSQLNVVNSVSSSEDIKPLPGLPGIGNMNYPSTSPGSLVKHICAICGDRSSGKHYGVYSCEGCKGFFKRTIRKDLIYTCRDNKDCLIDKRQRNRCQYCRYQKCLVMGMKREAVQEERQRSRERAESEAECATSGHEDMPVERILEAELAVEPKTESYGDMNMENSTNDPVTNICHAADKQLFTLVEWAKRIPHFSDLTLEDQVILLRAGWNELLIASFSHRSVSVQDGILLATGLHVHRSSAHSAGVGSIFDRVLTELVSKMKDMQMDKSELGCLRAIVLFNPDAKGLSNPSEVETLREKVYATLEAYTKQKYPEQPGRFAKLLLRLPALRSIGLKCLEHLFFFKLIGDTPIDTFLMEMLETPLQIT

| Activity | fold change (FC) | Structure (SMILES) |
| --- | --- | --- |
| 140 to 150% |  | CCN(c1ccc(C(=O)O)cc1)c1cc2c(cc1C)C(C)(C)CCC2(C)C |
| 140 to 150% |  | CCN(c1ccc(C(=O)O)c(F)c1)c1cc2c(cc1C)C(C)(C)CCC2(C)C |

The next lines start with the compound.

| Structure (SMILES) | Activity | fold change (FC) |
| --- | --- | --- |
| CCN(c1ccc2c(c1)C(C)(C)CCC2(C)C)c1ccc(C(=O)O)cn1 |  | 2 |
| CCN(c1ccc2c(c1)C(C)(C)CCC2(C)C)c1cnc(C(=O)O)cn1 | 11.3% |  |
| CCN(c1ncc(C(=O)O)cn1)c1cc2c(cc1C)C(C)(C)CCC2(C)C |  | 2 |

target: T1, Retinoid X receptor (Homo sapiens); assay: Agonist activity at human RXR binding domain and activation domain expressed in human HCT116 cells assessed as rexinoid activity at 100 nM incubated for 24 hrs by luciferase reporter gene based mammalian two-hybrid assay relative to bexarotene; format: cell-based; conditions: not given; in short: as §1

| Activity | Structure (SMILES) |
| --- | --- |
| Active | CCN(c1ccc(C(=O)O)cc1)c1cc2c(cc1C)C(C)(C)CCC2(C)C |
| Active | CCN(c1ccc(C(=O)O)c(F)c1)c1cc2c(cc1C)C(C)(C)CCC2(C)C |

More lines, now with the values behind:

| Structure (SMILES) | Activity |
| --- | --- |
| CCN(c1ccc2c(c1)C(C)(C)CCC2(C)C)c1ccc(C(=O)O)cn1 | 135 to 146% |
| CCN(c1ncc(C(=O)O)cn1)c1cc2c(cc1C)C(C)(C)CCC2(C)C | 135 to 146% |

same assay, conditions: in the assay text read “relative to activity at 25 nM” for “relative to bexarotene”

| fold change (FC) | Structure (SMILES) |
| --- | --- |
| 5 to 16 | CCN(c1ccc2c(c1)C(C)(C)CCC2(C)C)c1cnc(C(=O)O)cn1 |

target: T1, Retinoid X receptor (Homo sapiens); assay: Agonist activity at human RXR binding domain and activation domain expressed in human HCT116 cells assessed as rexinoid activity at 1000 nM incubated for 24 hrs by luciferase reporter gene based mammalian two-hybrid assay relative to bexarotene; format: cell-based; conditions: not given; in short: as §1

| Activity | Structure (SMILES) |
| --- | --- |
| 51 to 56% | CCN(c1ccc(C(=O)O)cc1)c1cc2c(cc1C)C(C)(C)CCC2(C)C |
| 51 to 56% | CCN(c1ccc(C(=O)O)c(F)c1)c1cc2c(cc1C)C(C)(C)CCC2(C)C |

Continued, compound first:

| Structure (SMILES) | Activity |
| --- | --- |
| CCN(c1ccc2c(c1)C(C)(C)CCC2(C)C)c1ccc(C(=O)O)cn1 | 35 to 58% |
| CCN(c1ccc2c(c1)C(C)(C)CCC2(C)C)c1cnc(C(=O)O)cn1 | 35 to 58% |
| CCN(c1ncc(C(=O)O)cn1)c1cc2c(cc1C)C(C)(C)CCC2(C)C | 35 to 58% |

target: T2, Retinoic acid receptor RXR-alpha (Homo sapiens) (UniProt P19793); assay: Agonist activity at human RXRalpha expressed in human HCT116 cells assessed as increase in RXRE-mediated transcription incubated for 24 hrs by RXRE luciferase reporter gene assay; format: cell-based; conditions: not given
T2 sequence (whole entry): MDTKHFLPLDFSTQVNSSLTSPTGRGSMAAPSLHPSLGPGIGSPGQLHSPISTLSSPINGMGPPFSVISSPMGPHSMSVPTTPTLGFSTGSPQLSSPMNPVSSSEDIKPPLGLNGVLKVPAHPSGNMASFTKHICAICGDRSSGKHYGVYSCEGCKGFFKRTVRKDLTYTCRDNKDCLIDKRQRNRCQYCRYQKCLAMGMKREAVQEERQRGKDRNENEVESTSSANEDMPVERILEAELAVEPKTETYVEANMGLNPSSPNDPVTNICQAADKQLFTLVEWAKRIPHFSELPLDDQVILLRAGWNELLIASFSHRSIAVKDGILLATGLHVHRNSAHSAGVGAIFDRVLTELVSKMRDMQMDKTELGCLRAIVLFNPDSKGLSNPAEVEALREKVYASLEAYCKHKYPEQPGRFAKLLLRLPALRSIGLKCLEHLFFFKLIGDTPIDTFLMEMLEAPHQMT

| Activity | Structure (SMILES) |
| --- | --- |
| inactive | CCN(c1ccc2c(c1)C(C)(C)CCC2(C)C)c1cnc(C(=O)O)cn1 |

target: T2, Retinoic acid receptor RXR-alpha (Homo sapiens); assay: Agonist activity at human RXRalpha expressed in human HCT116 cells assessed as increase in RXRE-mediated transcription at 100 nM incubated for 24 hrs by RXRE luciferase reporter gene assay relative to bexarotene; format: cell-based; conditions: not given
In short: (§2)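 HCT-116 cells (80,000/well) co-transfected for 24 h with 250 ng RXRE-luciferase reporter (DR1 element from the rat cellular retinol binding protein II gene), 25 ng pSG5-human RXRα and 20 ng renilla. Dosed 24 h at 25, 100 or 1000 nM final; ethanol or DMSO vehicle 0.1%. Dual-luciferase read-out. Three independent assays in triplicate; bexarotene = 100%.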

| Activity | Structure (SMILES) |
| --- | --- |
| 16 to 32% | CCN(c1ccc(C(=O)O)cc1)c1cc2c(cc1C)C(C)(C)CCC2(C)C |
| 16 to 32% | CCN(c1ccc(C(=O)O)c(F)c1)c1cc2c(cc1C)C(C)(C)CCC2(C)C |

The remaining lines, values behind:

| Structure (SMILES) | Activity |
| --- | --- |
| CCN(c1ccc2c(c1)C(C)(C)CCC2(C)C)c1ccc(C(=O)O)cn1 | 68 to 89% |
| CCN(c1ncc(C(=O)O)cn1)c1cc2c(cc1C)C(C)(C)CCC2(C)C | 68 to 89% |

target: T2, Retinoic acid receptor RXR-alpha (Homo sapiens); assay: Agonist activity at human RXRalpha expressed in human HCT116 cells assessed as increase in RXRE-mediated transcription at 1000 nM incubated for 24 hrs by RXRE luciferase reporter gene assay relative to bexarotene; format: cell-based; conditions: not given; in short: as §2

| Activity | Structure (SMILES) |
| --- | --- |
| Active | CCN(c1ccc(C(=O)O)cc1)c1cc2c(cc1C)C(C)(C)CCC2(C)C |
| Active | CCN(c1ccc(C(=O)O)c(F)c1)c1cc2c(cc1C)C(C)(C)CCC2(C)C |

The remaining lines, values behind:

| Structure (SMILES) | Activity |
| --- | --- |
| CCN(c1ccc2c(c1)C(C)(C)CCC2(C)C)c1ccc(C(=O)O)cn1 | 20 to 43% |
| CCN(c1ccc2c(c1)C(C)(C)CCC2(C)C)c1cnc(C(=O)O)cn1 | 20 to 43% |
| CCN(c1ncc(C(=O)O)cn1)c1cc2c(cc1C)C(C)(C)CCC2(C)C | 20 to 43% |

test system: not listed separately; assay: Lipid risk index, ratio of agonist activity at human RXRalpha/LXRalpha expressed in human HCT116 cells assessed as reduction in SREBP-mediated transcription activity to agonist activity at human RXRalpha expressed in human HCT116 cells assessed as increase in RXRE-mediated transcription; conditions: not given
In short: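 Lipid risk index: SREBP-promoter luciferase activity (HCT116, LXRα-transfected, 100 nM compound with or without 100 nM TO901317, 24 h) divided by RXRE activity at 100 nM. The SREBP:RXRE ratio for bexarotene is set to 1.0.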

| Structure (SMILES) | Ratio |
| --- | --- |
| CCN(c1ccc(C(=O)O)cc1)c1cc2c(cc1C)C(C)(C)CCC2(C)C | 0.48 - 0.65 |
| CCN(c1ccc2c(c1)C(C)(C)CCC2(C)C)c1ccc(C(=O)O)cn1 | 0.49 - 0.51 |
| CCN(c1ccc(C(=O)O)c(F)c1)c1cc2c(cc1C)C(C)(C)CCC2(C)C | 0.48 - 0.65 |
| CCN(c1ccc2c(c1)C(C)(C)CCC2(C)C)c1cnc(C(=O)O)cn1 | 0.48 - 0.65 |
| CCN(c1ncc(C(=O)O)cn1)c1cc2c(cc1C)C(C)(C)CCC2(C)C | 0.49 - 0.51 |

test system: HuT78; assay: Inhibition of HDAC1 gene expression in human HUT78 cells at 100 nM incubated for 48 hrs by quantitative real-time PCR method; format: functional; conditions: not given
In short: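 Hut78 cells resuspended in RPMI with 1% FBS, plated 750,000/well and dosed at 100 nM for 48 h. Total RNA extracted, 0.5 µg DNase-treated RNA reverse-transcribed, then qPCR for HDAC1. Quantified by ΔΔCt, normalized to GAPDH and relative to vehicle-treated cells (2^-ΔΔCt).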

| Structure (SMILES) | inhibition |
| --- | --- |
| CCN(c1ccc2c(c1)C(C)(C)CCC2(C)C)c1ccc(C(=O)O)cn1 | inactive |

same assay, conditions: HuT78, 48 h

| Structure (SMILES) | inhibition at 0.1 µM |
| --- | --- |
| CCN(c1ncc(C(=O)O)cn1)c1cc2c(cc1C)C(C)(C)CCC2(C)C | 28% |

test system: not listed separately; assay: Mutagenicity in Saccharomyces cerevisiae D7 assessed as induction of mutagenesis by measuring forward and reverse mutations up to 0.1 mg/mL; format: toxicity; conditions: not given

| Structure (SMILES) | Activity |
| --- | --- |
| CCN(c1ccc(C(=O)O)cc1)c1cc2c(cc1C)C(C)(C)CCC2(C)C | Non-Toxic |
| CCN(c1ccc2c(c1)C(C)(C)CCC2(C)C)c1ccc(C(=O)O)cn1 | Non-Toxic |
| CCN(c1ccc(C(=O)O)c(F)c1)c1cc2c(cc1C)C(C)(C)CCC2(C)C | Non-Toxic |
| CCN(c1ccc2c(c1)C(C)(C)CCC2(C)C)c1cnc(C(=O)O)cn1 | Non-Toxic |
| CCN(c1ncc(C(=O)O)cn1)c1cc2c(cc1C)C(C)(C)CCC2(C)C | Non-Toxic |

Source: ChEMBL document CHEMBL4428090, “Modeling, Synthesis, and Biological Evaluation of Potential Retinoid X Receptor (RXR)-Selective Agonists: Analogues of 4-[1-(3,5,5,8,8-Pentamethyl-5,6,7,8-tetrahydro-2-naphthyl)ethynyl]benzoic Acid (Bexarotene) and 6-(Ethyl(5,5,8,8-tetrahydronaphthalen-2-yl)amino)nicotinic Acid (NEt-TMN)” (J Med Chem, 2016)
